# Results as given in ChEMBL document CHEMBL1140117, “Structure-activity relationship studies for the peptide portion of the bladder epithelial cell antiproliferative factor from interstitial cystitis patients” (2008).
# Active and inactive are the calls of the source. Residues, ends and D or L forms follow the SMILES beside them. *: point of attachment. X1 = CC(=O)N[C@@H]1[C@@H](O[C@@H]2O[C@H](CO)[C@H](O)[C@H](O)[C@H]2O)[C@@H](O)[C@@H](CO)O[C@@H]1*
# Test system: Epithelial cell
# Experiment: Antiproliferative activity against human bladder epithelial cells assessed as inhibition of [3H]thymidine incorporation at <25 uM after 48 hrs relative to as-APF
# Assay type: functional, cell-based
# Procedure, shortened: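 Primary normal human bladder epithelial cells, explanted from cystoscopy biopsies, plated at 1.5 × 10⁴ cells/well in MEM with 10% heat-inactivated FBS. Congeners dissolved in acetonitrile/water (1:1), added in serum-free MEM in 10-fold dilutions up to the 25 µM assay cutoff. Incubated 48 h at 37 °C, 5% CO₂. ³H-thymidine uptake counted on filters. Activity expressed relative to the standard control run on each plate. Triplicates, at least two runs, ANOVA.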
row,SMILES,Activity
1,CC(=O)N[C@H]1[C@@H](O[C@H](C)[C@H](N)C(=O)N[C@H](C(=O)N2CCC[C@@H]2C(=O)N[C@@H](C)C(=O)N[C@@H](C)C(=O)N[C@H](C(=O)N[C@H](C(=O)N[C@H](C(=O)N[C@@H](C)C(=O)O)C(C)C)C(C)C)C(C)C)C(C)C)O[C@H](CO)[C@H](O)[C@@H]1O[C@@H]1O[C@H](CO)[C@H](O)[C@H](O)[C@H]1O,inactive
2,CC(=O)N[C@H]1[C@@H](O[C@H](C)[C@H](N)C(=O)N[C@H](C(=O)N2CCC[C@H]2C(=O)NCCCCCCCCCCCC(=O)O)C(C)C)O[C@H](CO)[C@H](O)[C@@H]1O[C@@H]1O[C@H](CO)[C@H](O)[C@H](O)[C@H]1O,inactive
3,CC(=O)N[C@H]1[C@@H](O[C@H](C)[C@H](N)C(=O)N[C@H](C(=O)N2CCC[C@H]2C(=O)N[C@@H](C)C(=O)N[C@@H](C)C(=O)N[C@H](C(=O)N[C@@H](C(=O)N[C@H](C(=O)N[C@@H](C)C(=O)O)C(C)C)C(C)C)C(C)C)C(C)C)O[C@H](CO)[C@H](O)[C@@H]1O[C@@H]1O[C@H](CO)[C@H](O)[C@H](O)[C@H]1O,inactive
4,CC(=O)N[C@H]1[C@@H](O[C@H](C)[C@H](N)C(=O)N[C@@H](CC(C)C)C(=O)N2CCC[C@H]2C(=O)N[C@@H](C)C(=O)N[C@@H](C)C(=O)N[C@H](C(=O)N[C@H](C(=O)N[C@H](C(=O)N[C@@H](C)C(=O)O)C(C)C)C(C)C)C(C)C)O[C@H](CO)[C@H](O)[C@@H]1O[C@@H]1O[C@H](CO)[C@H](O)[C@H](O)[C@H]1O (H-T(X1)LPAAVVVA-OH),inactive
5,CC(=O)N[C@H]1[C@@H](O[C@H](C)[C@H](N)C(=O)N[C@H](C(=O)N2CCC[C@H]2C(=O)N[C@@H](C)C(=O)N[C@@H](C)C(=O)O)C(C)C)O[C@H](CO)[C@H](O)[C@@H]1O[C@@H]1O[C@H](CO)[C@H](O)[C@H](O)[C@H]1O (H-T(X1)VPAA-OH),inactive
6,CC[C@H](C)[C@H](NC(=O)[C@H](C)NC(=O)[C@H](C)NC(=O)[C@@H]1CCCN1C(=O)[C@@H](NC(=O)[C@@H](N)[C@@H](C)O[C@H]1O[C@H](CO)[C@H](O)[C@H](O[C@@H]2O[C@H](CO)[C@H](O)[C@H](O)[C@H]2O)[C@H]1NC(C)=O)C(C)C)C(=O)N[C@H](C(=O)N[C@H](C(=O)N[C@@H](C)C(=O)O)[C@@H](C)CC)C(C)C (H-T(X1)VPAAIVIA-OH),inactive
7,CC(=O)N[C@H]1[C@@H](O[C@H](C)[C@H](N)C(=O)N[C@H](C(=O)N2CCC[C@H]2C(=O)N[C@@H](C)C(=O)N[C@@H](C)C(=O)N[C@H](C(=O)N[C@H](C(=O)O)C(C)C)C(C)C)C(C)C)O[C@H](CO)[C@H](O)[C@@H]1O[C@@H]1O[C@H](CO)[C@H](O)[C@H](O)[C@H]1O (H-T(X1)VPAAVV-OH),inactive
8,CC(=O)N[C@H]1[C@@H](O[C@H](C)[C@H](N)C(=O)N[C@H](C(=O)N2CCC[C@H]2C(=O)N[C@@H](C)C(=O)N[C@@H](C)C(=O)N[C@H](C(=O)N[C@H](C(=O)N[C@@H](C)C(=O)N[C@H](C(=O)O)C(C)C)C(C)C)C(C)C)C(C)C)O[C@H](CO)[C@H](O)[C@@H]1O[C@@H]1O[C@H](CO)[C@H](O)[C@H](O)[C@H]1O (H-T(X1)VPAAVVAV-OH),inactive
9,CC(=O)N[C@H]1[C@@H](O[C@H](C)[C@H](N)C(=O)N[C@H](C(=O)N2CCC[C@H]2C(=O)N[C@@H](C)C(=O)N[C@@H](C)C(=O)N[C@H](C(=O)N[C@H](C(=O)N[C@H](C(=O)N[C@@H](C)C(=O)N[C@@H](CCC(=O)O)C(=O)O)C(C)C)C(C)C)C(C)C)C(C)C)O[C@H](CO)[C@H](O)[C@@H]1O[C@@H]1O[C@H](CO)[C@H](O)[C@H](O)[C@H]1O (H-T(X1)VPAAVVVAE-OH),inactive
10,CC(=O)N[C@H]1[C@@H](O[C@H](C)[C@H](N)C(=O)N[C@H](C(=O)N2CCC[C@H]2C(=O)N[C@@H](C)C(=O)N[C@@H](C)C(=O)N[C@H](C(=O)N[C@H](C(=O)N[C@H](C(=O)N[C@@H](C)C(=O)N[C@@H](CCCCN)C(=O)O)C(C)C)C(C)C)C(C)C)C(C)C)O[C@H](CO)[C@H](O)[C@@H]1O[C@@H]1O[C@H](CO)[C@H](O)[C@H](O)[C@H]1O (H-T(X1)VPAAVVVAK-OH),inactive
